In brackets after ≈: the same amount, converted by molar mass. Activity calls are given as the source filed them. No cut-off for these calls is given here.
Assays:
[1] = Induction of apoptosis in human OUMS-24 cells after 72 hrs by Hoechst 33342/propidium iodide staining-based fluorescence microscopy; type: cell-based; details: oums-24, 72 h
Method in brief: (§1)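 OCUM-2MD3 cells grown in DMEM/F12 (1:1); OUMS-24 normal fibroblasts grown in DMEM; both media with 10% FBS, 100 μg/mL kanamycin and 0.5 μg/mL Fungizone. Cells plated, incubated 24 h, then treated with compound at 1–100 μM for 72 h. Stained with 1 μg/mL Hoechst 33342 plus 5 μg/mL propidium iodide for 20 min in the dark and examined by fluorescence microscopy. Cells with fragmented or shrunken nuclei counted as apoptotic; result given as % increase over DMSO control.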

OCUM-2MD3 [2] = assay: Induction of apoptosis in human OCUM-2MD3 cells after 72 hrs by Hoechst 33342/propidium iodide staining-based fluorescence microscopy; type: functional, cell-based; method in brief: as §1
[3] = target: T1, Peroxisome proliferator-activated receptor gamma (Homo sapiens, UniProt P37231); assay: Agonist activity at human PPAR-gamma1 LBD (176 to 477) transfected in african green monkey CV1 cells after 40 hrs by beta galactosidase-based luciferase reporter gene assay; type: cell-based, CV-1
T1 sequence (P37231 whole entry): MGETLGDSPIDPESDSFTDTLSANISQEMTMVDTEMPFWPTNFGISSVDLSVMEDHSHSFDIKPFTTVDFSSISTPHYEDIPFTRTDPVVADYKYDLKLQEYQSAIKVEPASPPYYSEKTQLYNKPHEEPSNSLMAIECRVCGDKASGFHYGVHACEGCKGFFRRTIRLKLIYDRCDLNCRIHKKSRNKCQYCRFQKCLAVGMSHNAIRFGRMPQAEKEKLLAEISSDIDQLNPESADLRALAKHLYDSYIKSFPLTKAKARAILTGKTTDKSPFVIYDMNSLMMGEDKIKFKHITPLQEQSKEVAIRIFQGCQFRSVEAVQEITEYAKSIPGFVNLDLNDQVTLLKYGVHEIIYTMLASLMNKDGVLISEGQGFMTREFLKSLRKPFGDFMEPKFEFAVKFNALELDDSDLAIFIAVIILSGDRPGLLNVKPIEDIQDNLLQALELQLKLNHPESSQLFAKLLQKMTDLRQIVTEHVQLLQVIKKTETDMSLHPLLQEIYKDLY
Method in brief: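 CV-1 cells seeded at 0.5×10^5 per well, cultured 24 h, then lipofected for 5 h. Transfection mix: 30 ng GAL4-PPAR chimeric receptor plasmid, 250 ng MH100x4-tk-luc reporter, 350 ng pCMX-βGAL for normalization, 120 ng pGEM4 carrier. Compounds added for 40 h, then luciferase and βGAL read in lysates. Activity scaled between 0.1% DMSO (minimum) and 10^-5 M rosiglitazone maleate (maximum). EC50 is the concentration giving 50% of maximal reporter activity.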

[4] = target: T2, Peroxisome proliferator-activated receptor gamma (Homo sapiens) (UniProt P37231); assay: Agonist activity at human PPAR-gamma1 LBD (176 to 477) transfected in african green monkey CV1 cells after 40 hrs by beta galactosidase-based luciferase reporter gene assay relative to rosiglitazone; type: cell-based; details: CV-1
T2 sequence (whole entry): T1 sequence (P37231 whole entry)
Method in brief: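 GAL4-PPAR chimera transactivation in CV-1 cells (0.5×10^5/well, 24 h), lipofected 5 h with 30 ng receptor plasmid, 250 ng MH100x4-tk-luc reporter, 350 ng pCMX-βGAL normalisation plasmid, 120 ng pGEM4 carrier. Compounds for 40 h. Luciferase and βGAL read from lysates. Activity scaled between 0.1% DMSO (minimum) and 10^-5 M rosiglitazone maleate (maximum). EC50 = concentration giving 50% maximal reporter activity.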

[5] = Thermodynamic solubility of the compound in phosphate buffer at pH 7.2 to 7.4 after 48 hrs by UV-HPLC analysis; type: physicochemical; details: read-out: Therm_solubility
Method in brief: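 About 1 mg of compound ground and suspended in 1.0 mL phosphate buffer (pH 7.2–7.4), then shaken 48 h at 25 °C. Suspension filtered (0.45 μm), filtrate diluted in CH3CN and analysed by HPLC with UV detection at 254 nm. Concentration taken from a calibration curve and corrected for dilution.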

OCUM-2MD3 [6] = assay: Induction of apoptosis in human OCUM-2MD3 cells at 10 to 100 uM after 72 hrs by Hoechst 33342/propidium iodide staining-based fluorescence microscopy; type: functional, cell-based; method in brief: as §1
[7] = Induction of apoptosis in human OUMS-24 cells at 100 uM after 72 hrs by Hoechst 33342/propidium iodide staining-based fluorescence microscopy; type: cell-based; details: oums-24, 72 h; method in brief: as §1
[8] = target: T3, Peroxisome proliferator-activated receptor gamma (Mus musculus) (UniProt P37238); assay: Agonist activity at PPAR-gamma in mouse 3T3-L1 cells assessed as adipocyte differentiation after 6 days by Oil Red O staining; type: cell-based
T3 sequence (whole entry): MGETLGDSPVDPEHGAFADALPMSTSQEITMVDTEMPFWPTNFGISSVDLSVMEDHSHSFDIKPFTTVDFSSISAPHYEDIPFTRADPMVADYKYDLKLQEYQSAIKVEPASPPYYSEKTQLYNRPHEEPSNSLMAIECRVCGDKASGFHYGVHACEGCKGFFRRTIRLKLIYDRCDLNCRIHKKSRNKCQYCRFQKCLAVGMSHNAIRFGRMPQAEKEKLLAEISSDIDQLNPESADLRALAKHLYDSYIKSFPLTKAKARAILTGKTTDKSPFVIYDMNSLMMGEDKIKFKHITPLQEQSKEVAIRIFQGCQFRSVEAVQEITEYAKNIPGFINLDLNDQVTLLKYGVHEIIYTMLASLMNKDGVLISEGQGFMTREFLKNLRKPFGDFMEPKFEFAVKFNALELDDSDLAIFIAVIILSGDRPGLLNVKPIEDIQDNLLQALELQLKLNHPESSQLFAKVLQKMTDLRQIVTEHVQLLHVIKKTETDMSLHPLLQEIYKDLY
Method in brief: (§2)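 3T3-L1 cells grown in DMEM with 10% FBS. At confluence, differentiation started with 1 μM dexamethasone, 0.5 mM IBMX and 5 μg/mL insulin for 2 days. Ligands then added at 1–1000 nM. After 6 days cells stained with Oil Red O and adipogenesis read as absorbance at OD550. Error bars are SD.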

[9] = target: T3, Peroxisome proliferator-activated receptor gamma (Mus musculus); assay: Agonist activity at PPAR-gamma in mouse 3T3-L1 cells assessed as induction of triglyceride accumulation at 1 to 1000 nM after 6 days by Oil Red O staining; type: cell-based; method in brief: as §2
[10] = target: T3, Peroxisome proliferator-activated receptor gamma (Mus musculus); assay: Agonist activity at PPAR-gamma in mouse 3T3-L1 cells assessed as adipocyte differentiation at 1 to 1000 nM after 6 days by Oil Red O staining; type: cell-based; method in brief: as §2
[11] = target: T3, Peroxisome proliferator-activated receptor gamma (Mus musculus); assay: Partial agonist activity at PPAR-gamma in mouse 3T3-L1 cells assessed as adipocyte differentiation at […] after 6 days by Oil Red O staining; type: cell-based; method in brief: as §2

Structure (SMILES): CCc1ccc(CCOc2ccc(CC3SC(=O)NC3=O)cc2)nc1 (centres undefined) [PIOGLITAZONE]
- Activity [1]: Non-toxic
- Activity (OCUM-2MD3 [2]): Dose-dependent effect

Structure (SMILES): CCCOc1ccc(C[C@@H](Cc2ccccc2)C(=O)O)cc1CNC(=O)c1ccc(-c2cccnc2)cc1
- EC50 [3]: 844 nM
- Efficacy [4]: 100%
- solubility thermodynamic at 48 h [5]: 69.5 µg/mL (≈ 137 µM)

Structure (SMILES): CCCOc1ccc(C[C@H](Cc2ccccc2)C(=O)O)cc1CNC(=O)c1ccc(C23CC4CC(CC(C4)C2)C3)cc1
- Activity (OCUM-2MD3 [6]): Active
- Activity (OCUM-2MD3 [2]): Dose-dependent effect
- solubility thermodynamic at 48 h [5]: < 1 µg/mL
- Activity [7]: Toxic

Structure (SMILES): CCCOc1ccc(C[C@@H](Cc2ccccc2)C(=O)O)cc1CNC(=O)c1ccc(-c2ccccc2F)cc1
- EC50 [3]: 49.5 nM
- Efficacy [4]: 95%
- solubility thermodynamic at 48 h [5]: < 1 µg/mL

Structure (SMILES): CCCOc1ccc(C[C@@H](Cc2ccccc2)C(=O)O)cc1CNC(=O)c1ccc(-c2ccc(F)cc2)cc1
- EC50 [3]: 103 nM
- Efficacy [4]: 104%
- solubility thermodynamic at 48 h [5]: < 1 µg/mL

Structure (SMILES): CCCOc1ccc(C[C@@H](Cc2ccccc2)C(=O)O)cc1CNC(=O)c1ccc(-c2ccccc2C)cc1
- EC50 [3]: 73.8 nM
- Efficacy [4]: 72.7%
- solubility thermodynamic at 48 h [5]: < 1 µg/mL

Structure (SMILES): CCCOc1ccc(C[C@@H](Cc2ccccc2)C(=O)O)cc1CNC(=O)c1ccc(-c2ccncc2)cc1
- EC50 [3]: 1690 nM
- Efficacy [4]: 108%
- solubility thermodynamic at 48 h [5]: 34.1 µg/mL (≈ 67 µM)

Structure (SMILES): CCCOc1ccc(C[C@H](CC)C(=O)O)cc1CNC(=O)c1ccc(C23CC4CC(CC(C4)C2)C3)cc1
- Activity [8]: Dose-dependent effect
- Activity [9]: Active
- Activity [10]: Active

Structure (SMILES): CCCOc1ccc(C[C@@H](Cc2ccccc2)C(=O)O)cc1CNC(=O)c1ccc(-c2cncnc2)cc1
- EC50 [3]: 3100 nM
- Efficacy [4]: 82.7%
- solubility thermodynamic at 48 h [5]: 190 µg/mL (≈ 373 µM)

Structure (SMILES): CCCOc1ccc(C[C@@H](Cc2ccccc2)C(=O)O)cc1CNC(=O)c1ccc(-c2ccccc2)cc1
- EC50 [3]: 85.9 nM
- Efficacy [4]: 95.7%
- solubility thermodynamic at 48 h [5]: < 1 µg/mL

Structure (SMILES): CCCOc1ccc(C[C@@H](Cc2ccccc2)C(=O)O)cc1CNC(=O)c1ccc(-c2cccs2)cc1
- EC50 [3]: 65.2 nM
- Efficacy [4]: 76%
- solubility thermodynamic at 48 h [5]: < 1 µg/mL

Structure (SMILES): CCCOc1ccc(C[C@@H](Cc2ccccc2)C(=O)O)cc1CNC(=O)c1ccc(-c2cccc(F)c2)cc1
- EC50 [3]: 28.7 nM
- Efficacy [4]: 99.7%
- solubility thermodynamic at 48 h [5]: < 1 µg/mL

Structure (SMILES): CCCOc1ccc(C[C@@H](Cc2ccccc2)C(=O)O)cc1CNC(=O)c1ccc(-c2ccccn2)cc1
- EC50 [3]: 186 nM
- Efficacy [4]: 113%
- solubility thermodynamic at 48 h [5]: 17 µg/mL (≈ 33.4 µM)

Structure (SMILES): CCCOc1ccc(C[C@@H](Cc2ccccc2)C(=O)O)cc1CNC(=O)c1ccc(-c2ncccn2)cc1
- Activity [9]: Active
- EC50 [3]: 34.6 nM
- Activity (OCUM-2MD3 [2]): Dose-dependent effect
- Efficacy [4]: 65%
- solubility thermodynamic at 48 h [5]: 301 µg/mL (≈ 591 µM)
- Activity [10]: Active
- Activity [11]: Active

Structure (SMILES): CCCOc1ccc(C[C@@H](Cc2ccccc2)C(=O)O)cc1CNC(=O)c1ccc(-c2cnccn2)cc1
- EC50 [3]: 714 nM
- Efficacy [4]: 58.2%
- solubility thermodynamic at 48 h [5]: 32.2 µg/mL (≈ 63.2 µM)

— ChEMBL document CHEMBL2375286, “Design and synthesis of a series of α-benzyl phenylpropanoic acid-type peroxisome proliferator-activated receptor (PPAR) gamma partial agonists with improved aqueous solubility” (Bioorg Med Chem, 2013)
